# Test results reported in ChEMBL document CHEMBL1208782, “Synthesis and pharmacological validation of a novel series of non-steroidal FXR agonists” (Bioorg Med Chem Lett, 2010).
# Active and inactive are the calls of the source. The calls are words filed in the database; no cut-off is given here.
# Assays:
# [1] = Drug level in db/db mouse bile measured metabolites as taurine amide at 1 mg/kg, iv after 240 mins; type: ADME, organism-based; parameters: dose 1 mg/kg, route intravenous; conditions: in vivo, 4 h
# Summary of the method: (§1)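 Mice got a single dose, 5 mg/kg po or 1 mg/kg iv. Liver and bile were sampled 240 min after dosing. Parent carboxylic acid, its acyl-glucuronide and its taurine amide were quantified separately, in ng/mL. Glucuronide identity was confirmed by glucuronidase digestion of bile or bile extracts, which regenerated the parent.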
# Liver [2] = experiment: Drug level in db/db mouse liver measured metabolites as taurine amide at 1 mg/kg, iv after 240 mins; type: ADME, organism-based; parameters: dose 1 mg/kg, route intravenous; conditions: in vivo, 4 h; summary of the method: as §1
# [3] = Plasma concentration in db/db mouse at 5 mg/kg, po after 30 mins; type: ADME, organism-based; parameters: dose 5 mg/kg, route oral; conditions: read-out: Drug uptake
# Summary of the method: (§2)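 Single dose to mice, 5 mg/kg po or 1 mg/kg iv. Plasma was sampled at 5, 10, 30, 90 and 240 min. Only parent compound was measured, in ng/mL.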
# [4] = Plasma concentration in db/db mouse at 1 mg/kg, iv after 10 mins; type: ADME, organism-based; parameters: dose 1 mg/kg, route intravenous; conditions: read-out: Drug uptake; summary of the method: as §2
# [5] = Drug level in db/db mouse bile measured metabolites as glucuronide at 1 mg/kg, iv after 240 mins; type: ADME, organism-based; parameters: dose 1 mg/kg, route intravenous; conditions: in vivo, 4 h
# [6] = biological target: T1, Bile acid receptor (Homo sapiens) (UniProt Q96RI1); experiment: Agonist activity at human GST-fused FXR LBD assessed as cofactor peptide interaction with receptor ligand binding domain by FRET assay relative to GW-4064
# T1 sequence (whole entry): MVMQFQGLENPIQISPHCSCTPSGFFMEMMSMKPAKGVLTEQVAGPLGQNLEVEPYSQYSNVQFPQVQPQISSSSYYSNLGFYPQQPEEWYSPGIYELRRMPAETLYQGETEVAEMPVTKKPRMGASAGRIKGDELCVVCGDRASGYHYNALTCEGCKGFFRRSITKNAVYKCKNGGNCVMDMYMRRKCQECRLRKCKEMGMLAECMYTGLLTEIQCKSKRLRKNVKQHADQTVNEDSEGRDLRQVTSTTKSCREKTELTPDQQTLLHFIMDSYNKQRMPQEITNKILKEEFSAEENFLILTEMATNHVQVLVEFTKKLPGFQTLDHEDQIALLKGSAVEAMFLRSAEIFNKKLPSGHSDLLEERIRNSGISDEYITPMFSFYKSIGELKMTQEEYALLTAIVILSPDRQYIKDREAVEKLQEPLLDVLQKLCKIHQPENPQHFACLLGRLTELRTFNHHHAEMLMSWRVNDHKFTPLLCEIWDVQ
# Bile acid receptor [7] = biological target: T2, Bile acid receptor (Homo sapiens, UniProt Q96RI1); experiment: Agonist activity at human […] FXR LBD expressed in HEK293 cells coexpressing GAL4-DNA bindig domain and pFRluc by mammalian one-hybrid assay; type: functional, cell-based; conditions: read-out: EC50
# T2 sequence (Q96RI1 whole entry): T1 sequence (whole entry)
# Liver [8] = experiment: Drug level in db/db mouse liver measured metabolites as taurine amide at 5 mg/kg, po after 240 mins; type: ADME, organism-based; parameters: dose 5 mg/kg, route oral; conditions: in vivo, 4 h; summary of the method: as §1
# [9] = Plasma concentration in db/db mouse at 1 mg/kg, iv after 90 mins; type: ADME, organism-based; parameters: dose 1 mg/kg, route intravenous; conditions: read-out: Drug uptake; summary of the method: as §2
# [10] = Oral bioavailability in db/db mouse at 5 mg/kg, po; type: ADME, organism-based; conditions: in vivo
# Summary of the method: (§3)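 Derived from the single-dose mouse plasma time courses of parent compound, 5-240 min. Dosing was 5 mg/kg po or 1 mg/kg iv. Volume of distribution is in mL/kg, clearance in mL/h/kg, and oral bioavailability in %.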
# [11] = Clearance in db/db mouse at 5 mg/kg, po; type: ADME, organism-based; parameters: dose 5 mg/kg, route oral; conditions: in vivo
# Summary of the method: (§4)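 Mice received a single dose of 5 mg/kg po or 1 mg/kg iv. Plasma was sampled at 5, 10, 30, 90 and 240 min and the parent compound alone was measured (ng/mL). Clearance (mL/h/kg), Vd (mL/kg) and oral bioavailability were derived from these plasma profiles.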
# [12] = biological target: T1, Bile acid receptor (Homo sapiens); experiment: Agonist activity at human full length FXR transfected in HEK293 cells coexpressing pTRexDest/pGL2promotor assessed as luciferase activity by direct reporter cellular assay relative to GW-4064; type: functional, cell-based
# [13] = Plasma concentration in db/db mouse at 5 mg/kg, po after 5 mins; type: ADME, organism-based; parameters: dose 5 mg/kg, route oral; conditions: read-out: Drug uptake; summary of the method: as §2
# [14] = Plasma concentration in db/db mouse at 5 mg/kg, po after 90 mins; type: ADME, organism-based; parameters: dose 5 mg/kg, route oral; conditions: read-out: Drug uptake; summary of the method: as §2
# Liver [15] = experiment: Drug level in db/db mouse liver measured metabolites as carboxylic acid at 5 mg/kg, po after 240 mins; type: ADME, organism-based; parameters: dose 5 mg/kg, route oral; conditions: in vivo, 4 h; summary of the method: as §1
# [16] = Plasma concentration in db/db mouse at 1 mg/kg, iv after 5 mins; type: ADME, organism-based; parameters: dose 1 mg/kg, route intravenous; conditions: read-out: Drug uptake; summary of the method: as §2
# Bile acid receptor [17] = biological target: T2, Bile acid receptor; experiment: Agonist activity at human full length FXR transfected in HEK293 cells coexpressing pTRexDest/pGL2promotor assessed as luciferase activity by direct reporter cellular assay; type: functional, cell-based; conditions: read-out: EC50
# Bile acid receptor [18] = biological target: T2, Bile acid receptor; experiment: Agonist activity at human GST-fused FXR LBD assessed as cofactor peptide interaction with receptor ligand binding domain by FRET assay
# [19] = Drug level in db/db mouse bile measured metabolites as glucuronide at 5 mg/kg, po after 240 mins; type: ADME, organism-based; parameters: dose 5 mg/kg, route oral; conditions: in vivo, 4 h
# [20] = Drug level in db/db mouse bile measured metabolites as carboxylic acid at 5 mg/kg, po after 240 mins; type: ADME, organism-based; parameters: dose 5 mg/kg, route oral; conditions: in vivo, 4 h
# [21] = Plasma concentration in db/db mouse at 5 mg/kg, po after 10 mins; type: ADME, organism-based; parameters: dose 5 mg/kg, route oral; conditions: read-out: Drug uptake; summary of the method: as §2
# Liver [22] = experiment: Drug level in db/db mouse liver measured metabolites as glucuronide at 5 mg/kg, po after 240 mins; type: ADME, organism-based; parameters: dose 5 mg/kg, route oral; conditions: in vivo, 4 h; summary of the method: as §1
# [23] = Clearance in db/db mouse at 1 mg/kg, iv; type: ADME, organism-based; parameters: dose 1 mg/kg, route intravenous; conditions: in vivo; summary of the method: as §4
# [24] = Plasma concentration in db/db mouse at 1 mg/kg, iv after 30 mins; type: ADME, organism-based; parameters: dose 1 mg/kg, route intravenous; conditions: read-out: Drug uptake; summary of the method: as §2
# Liver [25] = experiment: Drug level in db/db mouse liver measured metabolites as carboxylic acid at 1 mg/kg, iv after 240 mins; type: ADME, organism-based; parameters: dose 1 mg/kg, route intravenous; conditions: in vivo, 4 h; summary of the method: as §1
# [26] = Plasma concentration in db/db mouse at 1 mg/kg, iv after 240 mins; type: ADME, organism-based; parameters: dose 1 mg/kg, route intravenous; conditions: read-out: Drug uptake; summary of the method: as §2
# Mus musculus [27] = experiment: Volume of distribution in db/db mouse at 1 mg/kg, iv; type: ADME, organism-based; parameters: dose 1 mg/kg, route intravenous; conditions: in vivo; summary of the method: as §3
# [28] = Drug level in db/db mouse bile measured metabolites as carboxylic acid at 1 mg/kg, iv after 240 mins; type: ADME, organism-based; parameters: dose 1 mg/kg, route intravenous; conditions: in vivo, 4 h
# [29] = Drug level in db/db mouse bile measured metabolites as taurine amide at 5 mg/kg, po after 240 mins; type: ADME, organism-based; parameters: dose 5 mg/kg, route oral; conditions: in vivo, 4 h; summary of the method: as §1
# [30] = biological target: T1, Bile acid receptor (Homo sapiens); experiment: Agonist activity at human […] FXR LBD expressed in HEK293 cells coexpressing GAL4-DNA bindig domain and pFRluc by mammalian one-hybrid assay relative to GW-4064; type: functional, cell-based
# Liver [31] = experiment: Drug level in db/db mouse liver measured metabolites as glucuronide at 1 mg/kg, iv after 240 mins; type: ADME, organism-based; parameters: dose 1 mg/kg, route intravenous; conditions: in vivo, 4 h; summary of the method: as §1
# [32] = Plasma concentration in db/db mouse at 25 mg/kg bid after 4 hrs by LC/MS-MS analysis; type: ADME, organism-based; parameters: dose 25 mg/kg; conditions: read-out: Drug uptake
# Summary of the method: (§5)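 db/db mice were dosed twice daily for 12 days. Plasma and liver concentrations were determined 4 h and 24 h after the last administration.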
# Mus musculus [33] = experiment: Reduction in total plasma cholesterol level in db/db mouse at 1-25 mg/kg bid after 12 days; type: functional, organism-based
# Summary of the method: (§6)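 C57BL/KSK-mLep^db/mLep^db mice were dosed orally at 1, 5 and 25 mg/kg b.i.d. for 12 days. Total plasma triglycerides and total plasma cholesterol were measured, with cholesterol reported as mg/dl. Significance was given at p<0.05, <0.01 and <0.001 levels.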
# [34] = Drug level in db/db mouse liver at 25 mg/kg bid after 4 hrs by LC/MS-MS analysis; type: ADME, organism-based; parameters: dose 25 mg/kg; conditions: read-out: Drug uptake; summary of the method: as §5
# [35] = Drug level in db/db mouse liver at 25 mg/kg bid after 24 hrs by LC/MS-MS analysis; type: ADME, organism-based; parameters: dose 25 mg/kg; conditions: read-out: Drug uptake
# Summary of the method: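 C57BL/KSK-mLep^db/mLep^db (db/db) mice dosed orally b.i.d. for 12 days at 1, 5 or 25 mg/kg. Liver concentrations of parent compound measured 24 h after the last administration.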
# [36] = Plasma concentration in db/db mouse at 25 mg/kg bid after 24 hrs by LC/MS-MS analysis; type: ADME, organism-based; parameters: dose 25 mg/kg; conditions: read-out: Drug uptake; summary of the method: as §5
# Mus musculus [37] = experiment: Reduction in total plasma triglyceride level in db/db mouse at 1-25 mg/kg bid after 12 days; type: functional, organism-based; summary of the method: as §6
smiles,measurement,setting,value
CN(Cc1ccc(C(=O)NCCS(=O)(=O)O)cc1)c1ccc(OCc2c(-c3c(Cl)cccc3Cl)noc2C2CC2)nc1C(F)(F)F,Drug uptake,[1],24151 ng/mL
same,Drug uptake,Liver [2],350 ng/mL
same,concentration at 0.5 h,[3],6 ng/mL
same,concentration at 10 min,[4],59 ng/mL
same,Drug uptake,[5],169 ng/mL
same,Efficacy,[6],105%
same,EC50,Bile acid receptor [7],1420 nM
same,Drug uptake,Liver [8],262 ng/mL
same,concentration at 1.5 h,[9],19 ng/mL
same,bioavailability,[10],5.8%
same,CL/F,[11],3280 mL/min/kg
same,Efficacy,[12],49%
same,concentration at 5 min,[13],1 ng/mL
same,concentration at 1.5 h,[14],12 ng/mL
same,Drug uptake,Liver [15],6 ng/mL
same,concentration at 5 min,[16],72 ng/mL
same,EC50,Bile acid receptor [17],925 nM
same,EC50,Bile acid receptor [18],14 nM
same,Drug uptake,[19],1055 ng/mL
same,Drug uptake,[20],32 ng/mL
same,concentration at 10 min,[21],3 ng/mL
same,Drug uptake,Liver [22],30 ng/mL
same,clearance,[23],190 mL/min/kg
same,concentration at 0.5 h,[24],3 ng/mL
same,Drug uptake,Liver [25],8 ng/mL
same,concentration at 4 h,[26],8 ng/mL
same,Vd,Mus musculus [27],31.7 L/kg
same,Drug uptake,[28],12 ng/mL
same,Drug uptake,[29],32442 ng/mL
same,Efficacy,[30],57%
same,Drug uptake,Liver [31],7 ng/mL
CC[C@H]1[C@@H](O)[C@@H]2[C@H](CC[C@]3(C)[C@@H]([C@H](C)CCC(=O)O)CC[C@@H]23)[C@@]2(C)CC[C@@H](O)C[C@@H]12 [OBETICHOLIC ACID],concentration at 4 h,[32],2.12 µM
same,Activity,Mus musculus [33],Active
same,concentration at 4 h,[34],13.9 µM
same,concentration at 24 h,[35],16.6 µM
same,concentration at 24 h,[36],3.24 µM
same,Activity,Mus musculus [37],Active
